# Reference: ChEMBL document CHEMBL3286371, “wALADin benzimidazoles differentially modulate the function of porphobilinogen synthase orthologs” (J Med Chem, 2014)
# Activity calls are given as the source filed them. The rule behind the calls is not given here.
# Key:
# Toxoplasma gondii [1] = experiment: Stimulation of Toxoplasma gondii recombinant PBGS using 5-ALA as substrate at […]
# [2] = target: Delta-aminolevulinic acid dehydratase (Pseudomonas aeruginosa (strain ATCC 15692 / PAO1 / 1C / PRS 101 / LMG12228)) (UniProt Q59643); experiment: Stimulation of Pseudomonas aeruginosa PAO1 recombinant PBGS using 5-ALA as substrate at […]
# [3] = target: T1, Delta-aminolevulinic acid dehydratase (Escherichia coli (strain K12)) (UniProt P0ACB2); experiment: Inhibition of Escherichia coli recombinant PBGS using 5-ALA as substrate at […]
# T1 sequence (whole entry): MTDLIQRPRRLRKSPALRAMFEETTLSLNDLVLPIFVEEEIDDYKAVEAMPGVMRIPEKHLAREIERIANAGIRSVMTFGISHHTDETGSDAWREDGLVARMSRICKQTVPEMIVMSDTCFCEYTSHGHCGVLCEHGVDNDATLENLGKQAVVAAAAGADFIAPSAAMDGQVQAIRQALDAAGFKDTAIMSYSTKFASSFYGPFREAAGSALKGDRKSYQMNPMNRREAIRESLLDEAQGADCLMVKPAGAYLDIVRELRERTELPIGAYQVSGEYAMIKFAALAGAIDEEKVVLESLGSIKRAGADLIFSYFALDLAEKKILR
# Toxoplasma gondii [4] = experiment: Inhibition of Toxoplasma gondii recombinant PBGS using 5-ALA as substrate at […]
# [5] = target: T2, Delta-aminolevulinic acid dehydratase, chloroplastic (Pisum sativum, UniProt P30124); experiment: Inhibition of Pisum sativum PBGS using 5-ALA as substrate; set-up: species or system Lathyrus oleraceus
# T2 sequence (P30124 whole entry): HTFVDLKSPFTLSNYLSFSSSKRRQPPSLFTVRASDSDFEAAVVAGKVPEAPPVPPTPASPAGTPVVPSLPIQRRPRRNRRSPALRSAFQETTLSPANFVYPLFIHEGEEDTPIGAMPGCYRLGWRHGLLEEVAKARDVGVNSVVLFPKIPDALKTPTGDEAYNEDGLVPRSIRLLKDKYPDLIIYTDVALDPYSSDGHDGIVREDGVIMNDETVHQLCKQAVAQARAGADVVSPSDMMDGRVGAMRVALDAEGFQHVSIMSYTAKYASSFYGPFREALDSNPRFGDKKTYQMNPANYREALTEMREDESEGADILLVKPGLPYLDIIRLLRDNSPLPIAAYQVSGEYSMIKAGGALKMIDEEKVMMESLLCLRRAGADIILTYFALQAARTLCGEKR
# How it was run: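 Pea (P. sativum) PBGS at 300 nM subunit in 100 mM BTP-HCl pH 8.5 with 1 mM MgCl2, 5 mM DTT and 0.2 mM 5-ALA, 15 min at 36 °C. Porphobilinogen detected with Ehrlich's reagent. Activity normalized to 6.7% DMSO control as 100%. IC50 from variable-slope normalized-response fit.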
# [6] = target: T1, Delta-aminolevulinic acid dehydratase (Escherichia coli (strain K12)); experiment: Stimulation of Escherichia coli recombinant PBGS using 5-ALA as substrate at […]
# [7] = target: Delta-aminolevulinic acid dehydratase (Yersinia enterocolitica W22703) (UniProt F4MUJ9); experiment: Stimulation of Yersinia enterocolitica recombinant PBGS expressed in Escherichia coli using 5-ALA as substrate at […]
# [8] = target: Delta-aminolevulinic acid dehydratase (Pseudomonas aeruginosa (strain ATCC 15692 / PAO1 / 1C / PRS 101 / LMG12228)) (UniProt Q59643); experiment: Inhibition of Pseudomonas aeruginosa PAO1 recombinant PBGS using 5-ALA as substrate at […]
# [9] = target: T3, Delta-aminolevulinic acid dehydratase (Drosophila melanogaster, UniProt Q9VTV9); experiment: Inhibition of Drosophila melanogaster recombinant PBGS using 5-ALA as substrate
# T3 sequence (Q9VTV9 whole entry): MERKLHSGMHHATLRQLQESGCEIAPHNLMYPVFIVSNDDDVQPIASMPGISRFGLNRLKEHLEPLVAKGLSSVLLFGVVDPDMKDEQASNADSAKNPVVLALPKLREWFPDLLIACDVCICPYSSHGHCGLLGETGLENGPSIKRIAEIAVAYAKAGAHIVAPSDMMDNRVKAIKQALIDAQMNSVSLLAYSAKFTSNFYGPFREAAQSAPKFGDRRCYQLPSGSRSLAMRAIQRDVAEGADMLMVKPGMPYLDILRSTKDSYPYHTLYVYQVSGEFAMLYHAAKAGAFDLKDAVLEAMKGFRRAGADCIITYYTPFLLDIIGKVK
# [10] = Ratio of IC50 for Pisum sativum PBGS to IC50 for C-terminal His-tagged Wolbachia PBGS
# [11] = target: T4, Delta-aminolevulinic acid dehydratase (Pseudomonas aeruginosa (strain ATCC 15692 / PAO1 / 1C / PRS 101 / LMG12228), UniProt Q59643); experiment: Inhibition of Pseudomonas aeruginosa PAO1 recombinant PBGS using 5-ALA as substrate
# How it was run: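 Turnover kept at or below 30%. Porphobilinogen measured with Ehrlich's reagent. IC50 by variable-slope fit of activity normalized to DMSO control.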
# [12] = target: Delta-aminolevulinic acid dehydratase (Yersinia enterocolitica W22703) (UniProt F4MUJ9); experiment: Inhibition of Yersinia enterocolitica recombinant PBGS expressed in Escherichia coli using 5-ALA as substrate at […]
# [13] = target: T1, Delta-aminolevulinic acid dehydratase (Escherichia coli (strain K12)); experiment: Stimulation of Escherichia coli recombinant PBGS using 5-ALA as substrate relative to control
# How it was run: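 E. coli PBGS at 200 nM subunit in 100 mM BTP-HCl pH 8.1 with 1 mM MgCl2, 10 μM ZnCl2, 5 mM DTT and 0.2 mM 5-ALA, 10 min at 36 °C. Porphobilinogen detected with Ehrlich's reagent. EC50 by log(agonist) vs response variable-slope fit.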
# [14] = target: Delta-aminolevulinic acid dehydratase (Yersinia enterocolitica W22703) (UniProt F4MUJ9); experiment: Stimulation of Yersinia enterocolitica recombinant PBGS expressed in Escherichia coli using 5-ALA as substrate relative to control
# How it was run: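 Y. enterocolitica PBGS, expressed in E. coli from pET3, at 150 nM subunit in 100 mM BTP-HCl pH 8.0 with 1 mM MgCl2, 5 mM DTT, 100 mM KCl and 0.2 mM 5-ALA, 10 min at 36 °C. Porphobilinogen read with Ehrlich's reagent. Activity normalized to 6.7% DMSO control as 100%. EC50 from variable-slope agonist fit.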
# [15] = target: Delta-aminolevulinic acid dehydratase (Yersinia enterocolitica W22703, UniProt F4MUJ9); experiment: Stimulation of Yersinia enterocolitica recombinant PBGS expressed in Escherichia coli using 5-ALA as substrate
# [16] = target: T5, Delta-aminolevulinic acid dehydratase (Wolbachia sp. subsp. Brugia malayi (strain TRS), UniProt Q5GSR3); experiment: Inhibition of C-terminal His-tagged Wolbachia PBGS using 5-ALA as substrate
# T5 sequence (Q5GSR3 whole entry): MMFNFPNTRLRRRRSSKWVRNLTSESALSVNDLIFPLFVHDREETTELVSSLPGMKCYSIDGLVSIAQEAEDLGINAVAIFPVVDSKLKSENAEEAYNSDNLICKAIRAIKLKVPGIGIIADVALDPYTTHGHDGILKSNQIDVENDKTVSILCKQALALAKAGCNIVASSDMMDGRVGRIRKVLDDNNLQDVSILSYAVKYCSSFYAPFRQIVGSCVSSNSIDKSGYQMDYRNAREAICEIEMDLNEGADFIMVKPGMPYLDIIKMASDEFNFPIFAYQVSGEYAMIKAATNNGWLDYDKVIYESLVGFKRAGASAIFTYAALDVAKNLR
# [17] = Stimulation of Toxoplasma gondii recombinant PBGS using 5-ALA as substrate
# How it was run: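 T. gondii PBGS, expressed from pET-21b in BL21 E. coli and purified, at 250 nM subunit in 100 mM Tris-HCl pH 8.0 with 1 mM MgCl2, 5 mM DTT and 0.2 mM 5-ALA, 20 min at 36 °C. Porphobilinogen detected with Ehrlich's reagent. Activity normalized to 6.7% DMSO control. EC50 by variable-slope agonist fit.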
# Toxoplasma gondii [18] = experiment: Stimulation of Toxoplasma gondii recombinant PBGS using 5-ALA as substrate relative to control
# How it was run: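 Recombinant T. gondii PBGS (hemB in pET-21b, expressed in BL21 E. coli) at 250 nM subunit in 100 mM Tris-HCl pH 8.0, 1 mM MgCl2, 5 mM DTT, with 200 μM 5-ALA, 20 min at 36 °C. Porphobilinogen was read with Ehrlich's reagent, and turnover was kept at or below 30%.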
# [19] = target: T6, Delta-aminolevulinic acid dehydratase (Escherichia coli (strain K12), UniProt P0ACB2); experiment: Stimulation of Escherichia coli recombinant PBGS using 5-ALA as substrate
# T6 sequence (P0ACB2 whole entry): T1 sequence (whole entry)
# How it was run: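 E. coli PBGS at 200 nM subunit in 100 mM BTP-HCl pH 8.1 with 1 mM MgCl2, 10 μM ZnCl2, 5 mM DTT and 0.2 mM 5-ALA, 10 min at 36 °C. Porphobilinogen detected with Ehrlich's reagent. Activity normalized to control with 6.7% DMSO set at 100%. EC50 by log(agonist) vs response variable-slope fit.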
# [20] = target: Delta-aminolevulinic acid dehydratase (Pseudomonas aeruginosa (strain ATCC 15692 / PAO1 / 1C / PRS 101 / LMG12228)) (UniProt Q59643); experiment: Stimulation of Pseudomonas aeruginosa PAO1 recombinant PBGS using 5-ALA as substrate relative to control
# How it was run: (§1)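 His-tagged PaPBGS at 150 nM subunit in 100 mM Tris-HCl pH 8.0 with 1 mM MgCl2, 100 mM KCl and 0.2 mM 5-ALA, 10 min at 36 °C, with turnover at most 30%. Porphobilinogen read with Ehrlich's reagent. Activity normalized to 6.7% DMSO control as 100%. EC50 from variable-slope agonist fit.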
# [21] = target: T4, Delta-aminolevulinic acid dehydratase; experiment: Stimulation of Pseudomonas aeruginosa PAO1 recombinant PBGS using 5-ALA as substrate; how it was run: as §1
# [22] = target: T7, Delta-aminolevulinic acid dehydratase (Homo sapiens, UniProt P13716); experiment: Inhibition of human PBGS using 5-ALA as substrate
# T7 sequence (P13716 whole entry): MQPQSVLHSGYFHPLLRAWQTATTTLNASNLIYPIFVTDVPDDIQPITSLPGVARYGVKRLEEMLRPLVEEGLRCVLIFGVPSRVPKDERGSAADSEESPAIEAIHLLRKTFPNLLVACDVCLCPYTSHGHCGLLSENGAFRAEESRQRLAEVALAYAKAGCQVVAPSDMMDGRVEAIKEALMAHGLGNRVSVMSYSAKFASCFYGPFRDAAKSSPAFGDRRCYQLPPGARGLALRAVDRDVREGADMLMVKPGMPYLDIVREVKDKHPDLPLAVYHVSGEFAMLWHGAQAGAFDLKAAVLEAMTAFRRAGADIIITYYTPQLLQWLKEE
# Chain of Delta-aminolevulinic acid dehydratase (Yersinia enterocolitica W22703) (F4MUJ9 as listed by the source): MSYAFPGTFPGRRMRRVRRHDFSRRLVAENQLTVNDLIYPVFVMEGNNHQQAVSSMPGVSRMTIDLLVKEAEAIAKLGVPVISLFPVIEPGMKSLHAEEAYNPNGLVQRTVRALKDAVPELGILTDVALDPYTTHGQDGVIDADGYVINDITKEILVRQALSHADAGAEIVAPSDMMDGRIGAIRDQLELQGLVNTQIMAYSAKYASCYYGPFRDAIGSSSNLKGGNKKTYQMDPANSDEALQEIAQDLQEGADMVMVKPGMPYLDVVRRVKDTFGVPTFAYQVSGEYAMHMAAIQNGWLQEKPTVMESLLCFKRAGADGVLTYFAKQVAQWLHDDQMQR
# Chain of Delta-aminolevulinic acid dehydratase (Pseudomonas aeruginosa (strain ATCC 15692 / PAO1 / 1C / PRS 101 / LMG12228)) (Q59643 whole entry): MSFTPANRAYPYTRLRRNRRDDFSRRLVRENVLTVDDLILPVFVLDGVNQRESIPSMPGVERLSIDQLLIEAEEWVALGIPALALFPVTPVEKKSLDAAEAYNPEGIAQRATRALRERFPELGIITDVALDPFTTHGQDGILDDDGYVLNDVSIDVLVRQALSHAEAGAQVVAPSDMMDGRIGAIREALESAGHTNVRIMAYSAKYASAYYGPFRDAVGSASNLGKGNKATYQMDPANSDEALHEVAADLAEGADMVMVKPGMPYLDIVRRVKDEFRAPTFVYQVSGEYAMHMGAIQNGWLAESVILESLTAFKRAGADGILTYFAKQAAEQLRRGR
# T4 sequence (Q59643 whole entry): as above
# Chain of Delta-aminolevulinic acid dehydratase (Yersinia enterocolitica W22703, UniProt F4MUJ9) (F4MUJ9 whole entry, one chain of several): as the sequence (F4MUJ9 as listed by the source) above
smiles,measurement,setting,value
O=C(O)c1c2c(nc3ccccc13)CCN(C(=O)c1cccc(C(F)(F)F)c1)C2,Smax,Toxoplasma gondii [1],100%
same,Smax,[2],100%
same,inhibition,[3],inactive
same,inhibition,Toxoplasma gondii [4],inactive
same,IC50,[5],88.2 µM
same,Smax,[6],100%
same,Smax,[7],100%
same,inhibition,[8],inactive
same,IC50,[9],> 1000 µM
same,Ratio IC50,[10],10
same,IC50,[11],475 µM
same,inhibition,[12],inactive
O=C(NCCc1nc2c(C(=O)O)cccc2n1Cc1cccc(C(F)(F)F)c1)c1cccs1,Smax,[13],116%
same,Smax,[14],123%
same,IC50,[5],> 500 µM
same,EC50,[15],23 µM
same,IC50,[16],500 µM
same,EC50,[17],21 µM
same,inhibition,[8],inactive
same,Smax,Toxoplasma gondii [18],130%
same,IC50,[9],> 1000 µM
same,EC50,[19],19 µM
same,Smax,[20],136%
same,EC50,[21],15 µM
same,IC50,[22],500 µM
